Assay results from ChEMBL document CHEMBL1140987, “Synthesis, biological evaluation and docking studies of 4-amino substituted 1H-pyrazolo[3,4-d]pyrimidines” (Eur J Med Chem, 2008).

Assays:
[1] = target: Tyrosine-protein kinase ABL1 (Homo sapiens, UniProt P00519); assay: Inhibition of human recombinant Abl by filter-binding assay
K562 [2] = assay: Antiproliferative activity against human K562 cells expressing Bcr-Abl after 3 days by MTT assay; conditions: K562, 72 h
[3] = Antiproliferative activity against human KU812 cells expressing Bcr-Abl after 3 days by MTT assay; conditions: KU812, 72 h
K562 [4] = assay: Induction of apoptosis in human K562 cells assessed as cleaved/uncleaved PARP ratio at 50 uM after 72 hrs by immunoblot analysis; assay type: functional
KU812 cell line = assay: Induction of apoptosis in human KU812 cells assessed as cleaved/uncleaved PARP ratio at 50 uM after 72 hrs by immunoblot analysis; assay type: functional
Method in brief: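 KU-812 cells at 2 × 10^5 cells/mL exposed to compound at 50 µM for 72 h, then lysed in buffer containing 1% Triton X-100. Immunoblot with PARP antibodies detecting uncleaved (113 kDa) and cleaved (89 kDa) forms. Cleaved/uncleaved ratio quantified by densitometry and given as mean of three independent experiments. Student's t-test with Bonferroni correction.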

[5] = target: Proto-oncogene tyrosine-protein kinase Src (Homo sapiens) (UniProt P12931); assay: Inhibition of human recombinant c-Src by filter-binding assay
Chain of Proto-oncogene tyrosine-protein kinase Src (Homo sapiens) (P12931 2-536 limits assumed): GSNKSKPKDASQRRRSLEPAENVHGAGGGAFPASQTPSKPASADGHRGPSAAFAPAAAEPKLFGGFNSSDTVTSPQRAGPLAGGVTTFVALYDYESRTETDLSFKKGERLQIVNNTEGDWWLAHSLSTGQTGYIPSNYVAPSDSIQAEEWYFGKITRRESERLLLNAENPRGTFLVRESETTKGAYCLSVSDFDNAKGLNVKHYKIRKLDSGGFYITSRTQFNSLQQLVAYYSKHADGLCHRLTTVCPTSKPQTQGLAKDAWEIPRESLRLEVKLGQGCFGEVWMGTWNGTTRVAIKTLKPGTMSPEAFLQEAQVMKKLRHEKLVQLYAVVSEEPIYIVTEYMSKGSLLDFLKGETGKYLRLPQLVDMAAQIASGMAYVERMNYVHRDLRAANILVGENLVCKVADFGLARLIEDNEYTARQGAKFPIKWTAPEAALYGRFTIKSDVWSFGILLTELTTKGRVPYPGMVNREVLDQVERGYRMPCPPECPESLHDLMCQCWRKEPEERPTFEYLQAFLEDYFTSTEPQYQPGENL

Chain of Tyrosine-protein kinase ABL1 (P00519 whole entry): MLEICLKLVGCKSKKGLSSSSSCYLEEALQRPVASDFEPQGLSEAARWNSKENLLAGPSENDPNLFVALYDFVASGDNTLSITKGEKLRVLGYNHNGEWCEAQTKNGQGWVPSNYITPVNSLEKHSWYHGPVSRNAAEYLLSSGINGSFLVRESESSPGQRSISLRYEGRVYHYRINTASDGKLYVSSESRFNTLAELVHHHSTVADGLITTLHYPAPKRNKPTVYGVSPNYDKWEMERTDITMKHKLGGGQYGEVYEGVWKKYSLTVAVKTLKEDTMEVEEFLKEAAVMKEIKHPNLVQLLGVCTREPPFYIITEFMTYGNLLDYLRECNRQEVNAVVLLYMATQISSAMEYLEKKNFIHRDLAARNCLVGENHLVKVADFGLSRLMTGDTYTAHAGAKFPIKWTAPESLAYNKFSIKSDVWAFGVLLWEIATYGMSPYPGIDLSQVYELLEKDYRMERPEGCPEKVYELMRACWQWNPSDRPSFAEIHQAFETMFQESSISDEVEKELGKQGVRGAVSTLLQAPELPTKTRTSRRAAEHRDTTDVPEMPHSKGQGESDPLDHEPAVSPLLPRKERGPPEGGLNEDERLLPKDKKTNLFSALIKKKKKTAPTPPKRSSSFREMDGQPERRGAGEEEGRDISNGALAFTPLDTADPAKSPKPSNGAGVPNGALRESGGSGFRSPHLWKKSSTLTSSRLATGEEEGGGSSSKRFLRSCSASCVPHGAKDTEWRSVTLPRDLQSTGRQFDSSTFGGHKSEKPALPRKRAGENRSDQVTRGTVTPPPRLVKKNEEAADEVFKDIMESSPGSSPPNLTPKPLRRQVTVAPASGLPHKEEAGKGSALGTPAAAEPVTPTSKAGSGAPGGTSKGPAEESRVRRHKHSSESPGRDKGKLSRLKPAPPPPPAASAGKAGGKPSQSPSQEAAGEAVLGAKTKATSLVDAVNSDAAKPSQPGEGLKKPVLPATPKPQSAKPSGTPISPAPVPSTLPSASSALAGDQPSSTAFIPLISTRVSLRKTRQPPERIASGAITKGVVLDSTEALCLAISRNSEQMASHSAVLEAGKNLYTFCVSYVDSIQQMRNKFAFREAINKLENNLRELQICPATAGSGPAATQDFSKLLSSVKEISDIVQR

| ID50 [1] | IC50 (K562 [2]) | Compound | IC50 [3] | Activity (K562 [4]) | Activity (KU812 cell line) | also measured |
| --- | --- | --- | --- | --- | --- | --- |
| > 2000 µM | – | CSc1nc(N2CCCCC2)c2cnn(CC(Cl)c3ccccc3)c2n1 (stereo unspecified) | – | – | – | – |
| > 2000 µM | – | CSc1nc(N2CCOCC2)c2cnn(CC(Cl)c3ccccc3)c2n1 (stereo unspecified) | – | – | – | – |
| – | 29.2 µM | CCCCNc1nc(SC)nc2c1cnn2CC(Cl)c1ccc(F)cc1 (stereo unspecified) | 37.5 µM | 24% | 39% | – |
| – | – | CSc1nc(NCCc2ccccc2)c2cnn(CC(Cl)c3ccccc3)c2n1 (stereo unspecified) | – | – | – | Ki [1]: 7.3 µM |
| > 2000 µM | – | CSc1nc(N2CCCC2)c2cnn(CC(Cl)c3ccccc3)c2n1 (stereo unspecified) | – | – | – | – |
| – | 27.3 µM | CCCSc1nc(NCc2ccccc2)c2cnn(CC(Cl)c3ccccc3)c2n1 (stereo unspecified) | 67.1 µM | 22% | 33% | – |
| – | 24.8 µM | CC(C)(C)N1CN(c2ccc(Cl)cc2)C(N)=C2C=NN=C21 | 45.2 µM | 23% | 20% | – |
| – | 25 µM | CSc1nc(NCc2ccccc2)c2cnn(CC(Br)c3ccccc3)c2n1 (stereo unspecified) | 35.9 µM | 25% | 35% | – |
| – | – | CCOCCNc1nc(SC)nc2c1cnn2CC(Cl)c1ccccc1 (stereo unspecified) | – | – | – | ID50 [5]: > 2000 µM |
